Our source for the IC50, IC80 and Activity values is ChEMBL document CHEMBL1148164, “Cytotoxicity of artemisinin-related endoperoxides to Ehrlich ascites tumor cells” (J Nat Prod, 1993).

The nature of test [1]: Cytotoxicity against mouse EAC after 3 days by MTT assay. The class given is functional, cell-based. Conditions: Ehrlich, 72 h. The method in brief:
(§1)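 Exponentially growing EAT cells (>95% trypan-blue viable; RPMI 1640, 10% heat-inactivated FCS) at 400 cells/well were exposed to compounds for 2 h at 37°, 5% CO2 (final DMSO 0.25%). Cells were washed 3×, then grown 3 days. MTT (5 mg/ml in PBS) was added for 3 h 45 min, formazan was dissolved in DMSO, and A520 was read. Survival is relative to untreated, medium-blank corrected. Three separate experiments.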
For orientation: Formazan colour is commonly taken as a measure of viable cells.

Test [2] is described as follows: Cytotoxicity against mouse EAC at >175 uM after 3 days by MTT assay. The class given is functional, Ehrlich. The essentials: as §1
Test [3] can be described thus: Cytotoxicity against mouse EAC at >125 uM after 3 days by MTT assay. It counts as functional, Ehrlich. The method in brief:
as §1

Test [4] can be described thus: Cytotoxicity against mouse EAC at >50 uM after 3 days by MTT assay. The class given is functional, Ehrlich. The essentials: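 EAT cells grown in suspension in RPMI 1640 with 10% heat-inactivated FCS, streptomycin and penicillin, 37°, 5% CO2; exponential cells, viability >95%. 400 cells/well exposed 2 h at 37° (final DMSO 0.25%), washed 3×, regrown 3 days. MTT 3 h 45 min, formazan in DMSO, A520; survival versus untreated controls. Triplicate separate experiments, mean ± SD.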

Test [5] in a line: Cell cycle arrest in mouse EAC assessed as accumulation at S phase by FACS analysis. It counts as functional, cell-based. More on the design: concentration or dose not given beside the values. Conditions: Ehrlich.
The nature of test [6]: Cytotoxicity against mouse EAC at >500 uM after 3 days by MTT assay. The class given is functional, Ehrlich. The method in brief:
as §1

Regarding `CC(=O)[C@@H]1CC[C@@H](C)[C@@H]2CC[C@@]3(C)OO[C@@]12C(=O)O3`, in test [1], the IC50 is above 175 µM and the IC80 was above 175 µM. In addition, the Activity in test [2] is 98.1%.
In the case of `C[C@@H]1CC[C@@H]2[C@]34OO[C@@](C)(CC[C@@H]13)O[C@H]4OC(=O)[C@@]2(C)O`, in test [1], the IC50 is above 125 µM and the IC80 was above 125 µM. In test [3], this compound displayed an Activity of 98.8%.
In test [1], `C[C@@H]1CC[C@@H]2[C@]34OO[C@](C)(CC[C@@H]13)O[C@H]4OC(=O)[C@]2(C)O` registered an IC50 of 48.7 µM and an IC80 of 125 µM.
In test [1], `C[C@H]1[C@H](O[C@@H]2O[C@@H]3O[C@@]4(C)CC[C@H]5[C@H](C)CC[C@@H]([C@H]2C)[C@@]35OO4)O[C@@H]2O[C@@]3(C)CC[C@H]4[C@H](C)CC[C@@H]1[C@@]24OO3` displayed an IC50 of 1.4 µM and an IC80 of 2.4 µM.
In the same order, the values of `CC(=O)[C@@H]1CC[C@@H](C)[C@@H]2CC[C@@]3(C)OO[C@@]12[C@H](OC=O)O3` are 91 µM and 156 µM.
In the same order, the values of `CC1=CO[C@@H]2O[C@]3(C)CC[C@H]4[C@H](C)CC[C@@H]1[C@@]24OO3` [ANHYDRODIHYDROARTEMISININ] are 29.2 µM and 207 µM.
On to `C=C1C(=O)O[C@@]23[C@H]1CC[C@@H](C)[C@@H]2CC[C@@]1(C)O[C@@H]31` [ARTEANNUIN B], for which, in test [1], the IC50 was 47 µM and the IC80 is above 50 µM. The same compound had an Activity in test [4] of 44.8%.
As to `C[C@@H]1[C@H](OCc2ccc(C(=O)O)cc2)O[C@@H]2O[C@@]3(C)CC[C@@H]4[C@@H](C)CC[C@@H]1[C@]24OO3` [ARTELINIC ACID], in test [5], the Activity is 63%. Also, in test [1], it took 16.1 µM to reach half-maximal inhibition (IC50) and it took 103 µM to reach the 80% level (IC80).
With `CO[C@H]1O[C@@H]2O[C@@]3(C)CC[C@H]4[C@H](C)CC[C@@H]([C@H]1C)[C@@]24OO3` [ARTEMETHER], the Activity in test [5] came to 63%. For the same compound, in test [1], 14.3 µM corresponded to half-maximal inhibition (IC50) and the IC80 was above 125 µM. In test [3], the Activity was 26.7%.
Turning to `C=C(C(=O)O)[C@@H]1CC[C@@H](C)[C@@H]2CCC(C)=C[C@@H]21` [ARTEMISINIC ACID], in test [1], the IC50 is above 175 µM and the IC80 was above 175 µM. The Activity in test [2] was determined as 100%.
As to `C[C@@H]1CC[C@H]2[C@@H](C)C(=O)O[C@@H]3O[C@@]4(C)CC[C@@H]1[C@]32OO4` [ARTEMISININ], the Activity in test [5] was 63%. Besides, in test [1], the 50% inhibitory concentration (IC50) is 29.8 µM and the IC80 was found to be 346 µM.
Take `C=C1C(=O)O[C@@H]2O[C@@]3(C)CC[C@H]4[C@H](C)CC[C@@H]1[C@@]24OO3` [ARTEMISITENE]: in test [1], the IC50 was found to be 6.8 µM and the IC80 was 16 µM.
For the compound `CCO[C@H]1O[C@@H]2O[C@@]3(C)CC[C@H]4[C@H](C)CC[C@@H]([C@H]1C)[C@@]24OO3` [ARTEMOTIL], the Activity in test [5] was 63%. In test [1], this compound displayed an IC50 of 13.1 µM and an IC80 of 212 µM.
For the compound `C[C@H]1[C@@H](O)O[C@@H]2O[C@@]3(C)CC[C@H]4[C@H](C)CC[C@@H]1[C@@]24OO3` [ARTENIMOL], in test [1], the IC50 amounted to 83.4 µM and the IC80 is 233 µM.
In test [1], `CC(C)C12C=CC(C)(CC1)OO2` (stereo not drawn) [ASCARIDOLE] had an IC50 above 500 µM and an IC80 above 500 µM. For the same compound, in test [6], the Activity stood at 74.8%.
`COc1cccc2c1C(=O)c1c(O)c3c(c(O)c1C2=O)C[C@@](O)(C(=O)CO)C[C@@H]3O[C@H]1C[C@H](N)[C@H](O)[C@H](C)O1` [DOXORUBICIN]: in test [1], the IC50 was determined as 0.35 µM and it took 1 µM to reach the 80% level (IC80).
In test [1], `C=C1[C@@H](OOCC)O[C@@H]2O[C@]3(C)CC[C@H]4[C@H](C)CC[C@@H]1[C@@]24OO3` [ETHYLPEROXYARTEMISITENE] yielded an IC50 of 11.5 µM and an IC80 of 38.3 µM.
In the same order, the values of `C=C1C(=O)O[C@@H]2/C=C(\C)CC/C=C(/C)C[C@@H](OC(=O)/C(=C/CO)CO)[C@@H]12` [EUPATORIOPICRIN] are 5.7 µM and 13.4 µM.
The matching figures for `C=C1[C@@H](OO)O[C@@H]2O[C@]3(C)CC[C@H]4[C@H](C)CC[C@@H]1[C@@]24OO3` [HYDROPEROXYARTEMISITENE]: 37.8 µM and 59.2 µM.
In the same order, the values of `C[C@H]1[C@H](OC(=O)CCC(=O)O)O[C@@H]2O[C@@]3(C)CC[C@H]4[C@H](C)CC[C@@H]1[C@@]24OO3` [SODIUM ARESUNATE] are 19.9 µM and 53.6 µM.
Regarding `C[C@H]1[C@@H](OCc2ccc(C(=O)O)cc2)O[C@@H]2O[C@]3(C)CC[C@H]4[C@H](C)CC[C@@H]1[C@@]24OO3` [SODIUMARTELINATE], the Activity in test [5] came to 63%. In test [1], this compound had an IC50 of 12.2 µM and an IC80 of 47.9 µM.

The term IC50 denotes the midpoint of a concentration-inhibition curve. Broadly, the IC80 is the concentration needed for an effect of 80%.
